Read-outs that look alike come from different tables or passages of the source.
Experiments:
[1] = biological target: insulin lisargine (human); assay: crystal structure
[2] = biological target: insulin lisargine (human); assay: crystal structure; remark: listed apart in the source
[3] = biological target: T1, insulin receptor isoform B (IR-B) (Homo sapiens, UniProt P06213); assay: Insulin receptor phosphorylation assay; format: cell-based; details: CHO cells expressing insulin receptor; phospho-specific ELISA; Fig. 6B
T1 sequence (P06213 28-758 limits assumed): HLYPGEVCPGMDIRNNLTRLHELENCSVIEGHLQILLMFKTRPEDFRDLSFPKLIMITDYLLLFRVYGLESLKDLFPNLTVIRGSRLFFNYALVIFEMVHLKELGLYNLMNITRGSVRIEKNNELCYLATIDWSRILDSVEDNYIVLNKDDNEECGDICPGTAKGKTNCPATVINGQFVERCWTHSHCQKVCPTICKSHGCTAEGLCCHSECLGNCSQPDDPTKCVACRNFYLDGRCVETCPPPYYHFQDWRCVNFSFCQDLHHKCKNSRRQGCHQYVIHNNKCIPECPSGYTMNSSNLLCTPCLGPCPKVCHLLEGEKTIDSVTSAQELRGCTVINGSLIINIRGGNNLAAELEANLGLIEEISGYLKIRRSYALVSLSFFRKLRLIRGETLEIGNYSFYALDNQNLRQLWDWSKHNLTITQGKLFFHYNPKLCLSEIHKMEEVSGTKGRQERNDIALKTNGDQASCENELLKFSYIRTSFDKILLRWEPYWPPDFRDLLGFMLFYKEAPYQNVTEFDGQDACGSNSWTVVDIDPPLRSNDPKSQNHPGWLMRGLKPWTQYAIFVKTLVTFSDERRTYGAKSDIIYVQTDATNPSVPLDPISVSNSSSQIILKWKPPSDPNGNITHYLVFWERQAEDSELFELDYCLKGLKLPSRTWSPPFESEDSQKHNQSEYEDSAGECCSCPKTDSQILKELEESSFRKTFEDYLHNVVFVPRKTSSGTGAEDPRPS
T1 sequence (P06213 763-1382 limits assumed): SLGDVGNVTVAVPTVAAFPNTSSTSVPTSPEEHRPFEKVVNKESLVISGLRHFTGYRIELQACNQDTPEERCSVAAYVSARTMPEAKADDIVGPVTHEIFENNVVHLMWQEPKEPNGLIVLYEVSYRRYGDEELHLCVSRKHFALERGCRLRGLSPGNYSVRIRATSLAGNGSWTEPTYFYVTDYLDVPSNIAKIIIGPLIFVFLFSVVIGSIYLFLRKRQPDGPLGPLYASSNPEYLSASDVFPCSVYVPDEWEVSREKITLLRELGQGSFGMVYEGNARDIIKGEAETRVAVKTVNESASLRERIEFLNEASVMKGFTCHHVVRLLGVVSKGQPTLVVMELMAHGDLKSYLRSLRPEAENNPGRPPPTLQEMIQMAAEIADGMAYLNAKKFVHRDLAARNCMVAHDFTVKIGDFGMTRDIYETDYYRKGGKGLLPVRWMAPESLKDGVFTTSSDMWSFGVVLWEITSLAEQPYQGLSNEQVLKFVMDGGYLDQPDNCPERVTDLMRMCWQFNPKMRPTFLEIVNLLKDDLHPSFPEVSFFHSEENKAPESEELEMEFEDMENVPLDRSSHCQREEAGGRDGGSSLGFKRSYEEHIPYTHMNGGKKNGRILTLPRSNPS
In short: (§1)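 CHO cells expressing IR isoforms A and B were cultured in DMEM with 10% FBS and 1% penicillin-streptomycin, then serum-starved. Cells were exposed to insulin at 0.1, 1 or 10 nM for 5, 15 or 30 min. Lysates were applied to anti-phosphotyrosine-coated wells and detected with an HRP-conjugated secondary antibody. Receptor phosphorylation was quantified from absorbance.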

[4] = biological target: T2, insulin receptor isoform A (IR-A) (Homo sapiens, UniProt P06213); assay: Insulin receptor phosphorylation assay; format: cell-based; details: CHO cells expressing insulin receptor; phospho-specific ELISA; Fig. 6A
T2 sequence (P06213 28-1370 isoform P06213-2 limits assumed): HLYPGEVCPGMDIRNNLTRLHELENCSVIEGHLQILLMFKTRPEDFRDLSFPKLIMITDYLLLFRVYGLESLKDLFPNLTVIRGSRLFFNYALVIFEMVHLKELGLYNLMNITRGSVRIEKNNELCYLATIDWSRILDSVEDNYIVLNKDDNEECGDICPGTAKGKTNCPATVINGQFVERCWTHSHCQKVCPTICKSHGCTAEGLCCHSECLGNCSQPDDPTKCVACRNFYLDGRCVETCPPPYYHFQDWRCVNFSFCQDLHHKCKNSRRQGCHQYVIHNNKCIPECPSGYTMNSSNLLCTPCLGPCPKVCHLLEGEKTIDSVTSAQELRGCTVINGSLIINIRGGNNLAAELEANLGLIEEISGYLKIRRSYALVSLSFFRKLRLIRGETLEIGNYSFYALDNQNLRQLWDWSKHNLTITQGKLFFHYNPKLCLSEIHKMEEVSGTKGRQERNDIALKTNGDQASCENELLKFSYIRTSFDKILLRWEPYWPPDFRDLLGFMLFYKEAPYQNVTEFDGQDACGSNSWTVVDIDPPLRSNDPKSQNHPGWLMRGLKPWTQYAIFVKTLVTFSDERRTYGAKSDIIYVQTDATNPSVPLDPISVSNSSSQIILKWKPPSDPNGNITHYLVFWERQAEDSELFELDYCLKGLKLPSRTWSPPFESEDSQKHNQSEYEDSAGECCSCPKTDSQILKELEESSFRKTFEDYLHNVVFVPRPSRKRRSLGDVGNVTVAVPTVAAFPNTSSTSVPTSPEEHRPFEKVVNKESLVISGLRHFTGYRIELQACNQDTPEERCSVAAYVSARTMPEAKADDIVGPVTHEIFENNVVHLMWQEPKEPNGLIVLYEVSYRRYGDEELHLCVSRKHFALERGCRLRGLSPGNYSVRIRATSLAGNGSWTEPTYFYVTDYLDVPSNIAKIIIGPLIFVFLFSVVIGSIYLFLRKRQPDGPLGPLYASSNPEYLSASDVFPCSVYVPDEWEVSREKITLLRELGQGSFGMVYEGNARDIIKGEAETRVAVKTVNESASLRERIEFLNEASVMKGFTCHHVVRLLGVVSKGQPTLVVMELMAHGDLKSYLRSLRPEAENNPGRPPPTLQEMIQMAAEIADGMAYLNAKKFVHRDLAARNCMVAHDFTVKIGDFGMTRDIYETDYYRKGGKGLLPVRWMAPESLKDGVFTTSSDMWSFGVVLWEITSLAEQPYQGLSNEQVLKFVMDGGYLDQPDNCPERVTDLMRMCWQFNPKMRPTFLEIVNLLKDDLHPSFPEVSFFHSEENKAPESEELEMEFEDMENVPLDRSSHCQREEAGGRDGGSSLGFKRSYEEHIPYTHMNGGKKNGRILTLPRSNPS
T2 sequence (P06213 763-1382 limits assumed): as the sequence (P06213 763-1382 limits assumed) above
In short: as §1

[5] = biological target: T2, insulin receptor isoform A (IR-A); assay: Insulin receptor binding assay; details: CHO cell lysates, [125I]-labeled insulin competition; Fig. 6C
In short: (§2)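 CHO cells expressing insulin receptor isoforms A and B were grown in DMEM with 10% FBS and 1% penicillin-streptomycin, then serum-starved. Cell lysates were incubated with [125I]-insulin with or without excess unlabeled competitor. Bound and free tracer were separated by gel filtration and radioactivity was counted per fraction. IC50 values came from competitive binding curves.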

type 1 diabetic rats = format: in vivo, NOD rats
In short: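 […]. […] Single dose: overnight fast, then tail-vein glucose by glucometer at 1, 2, 4 and 6 h. Multiple dose: daily injections, glucose at 2, 4 and 6 h post-injection. Triplicate measurements, means reported.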

[6] = biological target: insulin-like growth factor 1 receptor (IGF-1R) (Homo sapiens, UniProt P08069); assay: IGF-1R binding assay; details: H19-7/IGF-1R cell line, [125I]-labeled IGF competition; Fig. 6E
Chain of insulin-like growth factor 1 receptor (IGF-1R) (P08069 31-736 limits assumed): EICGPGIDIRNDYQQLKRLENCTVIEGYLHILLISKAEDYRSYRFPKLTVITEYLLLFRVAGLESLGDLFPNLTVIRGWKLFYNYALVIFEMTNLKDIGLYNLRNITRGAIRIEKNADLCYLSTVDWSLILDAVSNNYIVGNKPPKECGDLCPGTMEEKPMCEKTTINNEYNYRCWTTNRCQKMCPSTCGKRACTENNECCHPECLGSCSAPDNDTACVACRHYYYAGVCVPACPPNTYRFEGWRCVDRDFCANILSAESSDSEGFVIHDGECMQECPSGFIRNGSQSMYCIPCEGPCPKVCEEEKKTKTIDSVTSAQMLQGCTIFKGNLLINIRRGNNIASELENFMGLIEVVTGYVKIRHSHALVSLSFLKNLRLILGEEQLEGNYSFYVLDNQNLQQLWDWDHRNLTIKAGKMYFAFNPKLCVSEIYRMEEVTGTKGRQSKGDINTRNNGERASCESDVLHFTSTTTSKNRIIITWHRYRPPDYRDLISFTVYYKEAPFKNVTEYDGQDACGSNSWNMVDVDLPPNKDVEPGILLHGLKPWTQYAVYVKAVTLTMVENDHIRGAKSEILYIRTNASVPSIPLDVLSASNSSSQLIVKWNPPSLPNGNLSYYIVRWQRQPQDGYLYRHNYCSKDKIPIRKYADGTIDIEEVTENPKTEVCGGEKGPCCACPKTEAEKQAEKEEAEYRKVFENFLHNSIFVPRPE
Chain of insulin-like growth factor 1 receptor (IGF-1R) (P08069 741-1367 limits assumed): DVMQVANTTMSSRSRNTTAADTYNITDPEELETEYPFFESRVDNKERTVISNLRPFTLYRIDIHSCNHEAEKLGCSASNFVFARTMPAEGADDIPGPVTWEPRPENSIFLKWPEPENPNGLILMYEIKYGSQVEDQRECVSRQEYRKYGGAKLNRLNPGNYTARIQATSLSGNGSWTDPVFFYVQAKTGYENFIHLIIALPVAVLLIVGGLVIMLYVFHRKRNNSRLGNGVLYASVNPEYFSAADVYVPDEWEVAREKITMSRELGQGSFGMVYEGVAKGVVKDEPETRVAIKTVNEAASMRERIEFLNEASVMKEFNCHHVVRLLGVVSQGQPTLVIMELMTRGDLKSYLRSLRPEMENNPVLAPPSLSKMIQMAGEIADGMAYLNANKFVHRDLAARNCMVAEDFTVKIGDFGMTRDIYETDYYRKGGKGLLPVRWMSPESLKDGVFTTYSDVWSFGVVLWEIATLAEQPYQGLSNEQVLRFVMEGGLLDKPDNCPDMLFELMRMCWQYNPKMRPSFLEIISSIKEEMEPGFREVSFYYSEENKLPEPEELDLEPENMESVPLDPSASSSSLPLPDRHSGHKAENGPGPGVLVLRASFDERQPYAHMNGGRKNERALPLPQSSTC

animals = assay: In vivo immunogenicity studies in animals; details: no details given
[7] = Toxicokinetic / pharmacokinetic study of insulin injection in Beagle dogs; format: in vivo, Beagle dogs (Canis lupus familiaris); details: subcutaneous, across all doses (0.5, 1, 1.5 IU/kg vs Lantus 1.5 IU/kg), Fig. 5
[8] = biological target: T1, insulin receptor isoform B (IR-B); assay: Insulin receptor binding assay; details: CHO cell lysates, [125I]-labeled insulin competition; Fig. 6D
In short: as §2

Row | Substance | stoichiometry N [1] | stoichiometry N [2] | IR-B phosphorylation levels compared with Lantus [3] | IR-A phosphorylation levels compared with Lantus [4] | binding affinity to IR-A compared with Lantus [5] | glucose-lowering effect compared with glargine (type 1 diabetic rats; 5 IU/kg (abstract)) | blood glucose levels compared with solvent control, multiple-dose (type 1 diabetic rats; daily administration, at 2, 4 and 6 h post-administration, Fig. 4B) | glucose-lowering effects compared with Aspart Insulin (type 1 diabetic rats; equivalent dose of 5 IU/kg, single-dose and multiple-dose studies) | time of most pronounced glucose-lowering effect, multiple-dose (type 1 diabetic rats; multiple-dose, 5 IU/kg group, Fig. 4B) | time of peak glucose-lowering effect, multiple-dose (type 1 diabetic rats; multiple-dose, 10 IU/kg, Fig. 4B) | blood glucose levels compared with solvent control, single-dose (type 1 diabetic rats; single dose (2.5, 5, 10 IU/kg), at 1, 2, 4 and 6 h post-administration, Fig. 4A) | time point of most pronounced glucose-lowering effect, single-dose (type 1 diabetic rats; single dose, Fig. 4A) | IGF-1R binding affinity / IC50 compared with Lantus (insulin glargine) [6] | immunogenicity in animals (animals) | plasma insulin concentrations compared with Lantus (insulin glargine) [7] | binding affinity to IR-B compared with Lantus [8]
1 | insulin lisargine (ligand) | 2 | 6 |  |  |  |  |  |  |  |  |  |  |  |  |  | 
2 | insulin lisargine |  |  | no significant differences | no significant differences | comparable binding affinities | significantly outperformed glargine | significant reductions | comparable to the clinical drug Aspart Insulin | 4 h | 6 h | statistically significant reductions | 4 h | no significant differences in binding affinity or IC50 values | favorable safety profile | no significant differences | comparable binding affinities

Source: publication PMC12464261 (Scientific Reports, 2025)
